Results taken from ChEMBL document CHEMBL4428077, “Synthesis and Biological Evaluation of N-((1-(4-(Sulfonyl)piperazin-1-yl)cycloalkyl)methyl)benzamide Inhibitors of Glycine Transporter-1” (J Med Chem, 2016).
Activity calls are given as the source filed them. The calls are words filed in the database; no cut-off is given here.

Columns and labels:
[1] = Metabolic stability in rat liver microsomes assessed as parent compound remaining at 3 uM incubated for 15 mins by LC-MS analysis; type: ADME, Microsome; conditions: for remaining at 0.25 h, 3 µM: liver microsomes, read-out: Stability
Procedure, shortened: (§1)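 Liver microsomes incubated with compound at 3 μM for 15 min. Parent compound remaining was quantified by LC-MS.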

[2] = Metabolic stability in human liver microsomes assessed as parent compound remaining at 3 uM incubated for 15 mins by LC-MS analysis; type: ADME, Microsome; conditions: for remaining at 0.25 h, 3 µM: liver microsomes, read-out: Stability; for Stability: microsomes, 0.25 h, 3 µM; procedure, shortened: as §1
[3] = biological target: T1, Sodium- and chloride-dependent glycine transporter 1 (Homo sapiens, UniProt P48067); test: Inhibition of glycine transporter-1B in human JAR cells assessed as reduction in [14C]glycine uptake preincubated for 10 mins followed by [14C]glycine addition measured after 3 hrs by scintillation proximity assay; type: cell-based
T1 sequence (P48067 whole entry): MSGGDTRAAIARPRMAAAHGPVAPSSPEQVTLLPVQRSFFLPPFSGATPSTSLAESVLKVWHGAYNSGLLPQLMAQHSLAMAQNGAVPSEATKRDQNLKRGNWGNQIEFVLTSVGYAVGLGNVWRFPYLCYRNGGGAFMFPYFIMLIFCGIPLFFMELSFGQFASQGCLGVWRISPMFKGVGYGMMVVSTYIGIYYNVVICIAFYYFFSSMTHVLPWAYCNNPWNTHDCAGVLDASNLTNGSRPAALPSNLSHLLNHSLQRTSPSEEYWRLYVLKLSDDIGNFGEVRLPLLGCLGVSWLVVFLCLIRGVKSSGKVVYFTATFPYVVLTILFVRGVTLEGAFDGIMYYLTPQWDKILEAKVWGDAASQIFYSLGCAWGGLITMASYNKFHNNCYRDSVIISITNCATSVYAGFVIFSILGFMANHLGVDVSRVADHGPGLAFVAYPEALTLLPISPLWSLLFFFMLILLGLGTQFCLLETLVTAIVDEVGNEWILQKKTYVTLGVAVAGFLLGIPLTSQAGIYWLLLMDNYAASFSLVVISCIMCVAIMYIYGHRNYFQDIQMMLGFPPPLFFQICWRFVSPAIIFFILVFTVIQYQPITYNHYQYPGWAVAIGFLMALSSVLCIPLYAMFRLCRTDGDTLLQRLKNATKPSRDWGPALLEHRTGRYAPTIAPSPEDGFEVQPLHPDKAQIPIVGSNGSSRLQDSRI
Procedure, shortened: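 Whole-cell SPA in JAR cells, which endogenously express hGlyT-1b. Cells (50,000 per well) were attached overnight in RPMI/10% FBS at 37 °C, 5% CO₂. [¹⁴C]glycine was then added and incubated 3 h at 37 °C. The assay window was set with unlabeled glycine. A reference standard ran on each plate. IC₅₀ values are means of n ≥ 2.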

[4] = biological target: T2, Sodium- and chloride-dependent glycine transporter 2 (Homo sapiens, UniProt Q9Y345); test: Inhibition of human glycine transporter-2 expressed in HEK293 cells assessed as reduction in [14C]glycine uptake preincubated for 10 mins followed by [14C]glycine addition measured after 3 hrs by scintillation proximity assay; type: cell-based
T2 sequence (Q9Y345 whole entry): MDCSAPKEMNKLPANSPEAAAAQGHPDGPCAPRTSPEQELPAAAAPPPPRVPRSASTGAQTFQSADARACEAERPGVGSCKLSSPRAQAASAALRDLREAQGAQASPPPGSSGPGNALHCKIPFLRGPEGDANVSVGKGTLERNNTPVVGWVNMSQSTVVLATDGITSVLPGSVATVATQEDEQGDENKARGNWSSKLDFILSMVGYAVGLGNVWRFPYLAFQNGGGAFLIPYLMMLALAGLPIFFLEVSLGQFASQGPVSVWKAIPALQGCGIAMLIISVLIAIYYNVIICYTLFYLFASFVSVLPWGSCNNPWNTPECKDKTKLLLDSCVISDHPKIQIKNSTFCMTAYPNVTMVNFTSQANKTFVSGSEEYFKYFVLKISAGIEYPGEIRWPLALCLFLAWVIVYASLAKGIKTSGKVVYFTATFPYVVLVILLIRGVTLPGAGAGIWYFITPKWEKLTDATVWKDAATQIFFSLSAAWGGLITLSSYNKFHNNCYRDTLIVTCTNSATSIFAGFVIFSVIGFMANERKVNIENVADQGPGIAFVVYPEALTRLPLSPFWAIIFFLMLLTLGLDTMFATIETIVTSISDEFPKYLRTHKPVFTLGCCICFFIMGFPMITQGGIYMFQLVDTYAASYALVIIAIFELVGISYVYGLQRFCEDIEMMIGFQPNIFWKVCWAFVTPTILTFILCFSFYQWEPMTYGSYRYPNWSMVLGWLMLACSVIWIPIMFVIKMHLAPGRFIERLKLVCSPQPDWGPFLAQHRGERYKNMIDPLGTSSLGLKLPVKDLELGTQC
Procedure, shortened: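 HEK293 cells stably transfected with GlyT-2 (Geneticin-selected polyclonal population) were plated on poly-L-lysine-coated plates in DMEM/10% FBS and incubated overnight. The [¹⁴C]glycine uptake SPA was then run as for JAR cells: uptake buffer, 10 min room-temperature preincubation, 3 h incubation at 37 °C.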

[5] = Intrinsic clearance in rat liver microsomes at 3 uM incubated up to 60 mins by LC-MS analysis; type: ADME, Microsome; conditions: read-out: CLH
Procedure, shortened: (§2)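 Liver microsomes with a cofactor regeneration system and compound at 3 μM, incubated at 37 °C. Reactions were stopped at 0, 5, 15, 30, 45 and 60 min, in duplicate. Compound remaining was measured by LC-MS. ln(%remaining) was plotted against time, and the slope was normalized to protein to give CL_int. Testosterone at 10 μM served as control.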

[6] = Intrinsic clearance in human liver microsomes at 3 uM incubated up to 60 mins by LC-MS analysis; type: ADME, Microsome; conditions: read-out: CLH; procedure, shortened: as §2
Cynomolgus monkey [7] = test: In vivo inhibition of glycine transporter-1 in cynomolgus monkey assessed as increase in CSF glycine level at 0.3 to 10 mg/kg, po measured at 24 hrs post dose by LC-MS/MS analysis; type: functional, organism-based; conditions: Macaca fascicularis
Procedure, shortened: (§3)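 Cynomolgus monkeys, n = 3 per group, given oral doses of 0.4, 1.5, 4.7 or 15.7 μmol/kg. Vehicle was 5% Solutol / 20% Captisol in 25 mM PBS, pH 2. CSF (about 0.30 mL) was drawn through subcutaneous ports with a sterile Huber needle predose and at 0.5, 1, 2, 3, 4, 8, 12 and 24 h. Matched blood was taken at each time. Mean ± SD.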

[8] = biological target: T3, Sodium- and chloride-dependent glycine transporter 1 (Homo sapiens) (UniProt P48067); test: Competitive inhibition of glycine transporter-1 (unknown origin) expressed in HEK293 cells at 12 to 108 nM in presence of [3H]glycine by scintillation proximity assay; type: cell-based
T3 sequence (whole entry): T1 sequence (P48067 whole entry)
Procedure, shortened: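 Whole-cell SPA glycine transport with transfected HEK-293 cells expressing GlyT-1. Increasing [³H]-glycine concentrations were run at several fixed inhibitor concentrations to derive B_max and K_d for glycine and judge the binding mode.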

Cynomolgus monkey [9] = test: In vivo inhibition of glycine transporter-1 in cynomolgus monkey assessed as increase in CSF glycine level at 0.3 to 10 mg/kg, po measured at 2 to 4 hrs post dose by LC-MS/MS analysis; type: functional, organism-based; conditions: Macaca fascicularis; procedure, shortened: as §3

| SMILES | remaining at 0.25 h, 3 µM [1] [%] | remaining at 0.25 h, 3 µM [2] [%] | IC50 [3] [nM] | IC50 [4] [nM] | also measured |
| --- | --- | --- | --- | --- | --- |
| Cn1cnc(S(=O)(=O)N2CCN(C3(CNC(=O)c4ccc(F)cc4Cl)CCC(F)(F)CC3)CC2)c1 | 100 | 85 | 5.09 |  |  |
| CCCS(=O)(=O)N1CCN(C2(CNC(=O)c3ccc(C(F)(F)F)cc3C(F)(F)F)CCC(F)(F)CC2)CC1 |  |  | 8.4 | > 75000 | microsomal CLint at 3 µM [5]: 4.9 µL/min/mg; microsomal CLint at 3 µM [6]: 19 µL/min/mg |
| Cn1cnc(S(=O)(=O)N2CCN(C3(CNC(=O)c4ccc(C(F)(F)F)cc4Cl)CCC(F)(F)CC3)CC2)c1 | 90 | 60 | 2.35 | > 75000 |  |
| CC(NC(=O)c1ccc(C(F)(F)F)cc1Cl)C1(N2CCN(S(=O)(=O)c3cn(C)nn3)CC2)CCC(F)(F)CC1.Cl (single isomer, unassigned; (-)) |  |  |  |  | Stability [2]: 51% |
| CCCS(=O)(=O)N1CCN(C2(CNC(=O)c3c(C)cc(F)cc3OC)CCC(F)(F)CC2)CC1 |  |  | 28.5 | > 75000 |  |
| Cn1cnc(S(=O)(=O)N2CCN(C3(CNC(=O)c4c(F)cccc4F)CCC(F)(F)CC3)CC2)c1 | 92 | 72 | 18.3 | > 75000 |  |
| Cn1cnc(S(=O)(=O)N2CCN(C3(CNC(=O)c4ccc(Cl)cc4Cl)CCC(F)(F)CC3)CC2)c1 | 88 | 30 | 5.29 | > 75000 |  |
| Cn1cc(S(=O)(=O)N2CCN(C3(CNC(=O)c4ccc(Cl)cc4Cl)CCC(F)(F)CC3)CC2)nn1 | 80 | 46 | 1.24 |  |  |
| Cn1cc(S(=O)(=O)N2CCN(C3(CNC(=O)c4ccc(F)cc4Cl)CCC(F)(F)CC3)CC2)nn1 | 100 | 69 | 1.14 |  |  |
| CC(NC(=O)c1ccc(C(F)(F)F)cc1Cl)C1(N2CCN(S(=O)(=O)c3cn(C)nn3)CC2)CCC(F)(F)CC1 (single isomer, unassigned; (+)) |  |  |  |  | inhibition (Cynomolgus monkey [7]): inactive; inhibition [8]: Active; inhibition (Cynomolgus monkey [9]): Active |
| Cn1cc(S(=O)(=O)N2CCN(C3(CNC(=O)c4ccc(C(F)(F)F)cc4C(F)(F)F)CCC(F)(F)CC3)CC2)nn1 | 95 | 64 | 0.733 |  |  |
| CC(NC(=O)c1ccc(C(F)(F)F)cc1Cl)C1(N2CCN(S(=O)(=O)c3cn(C)nn3)CC2)CCC(F)(F)CC1.Cl (racemic) |  |  | 1.03 |  | Stability ([1]; microsomes, 0.25 h, 3 µM): 66%; Stability [2]: 54% |

Continued, in another order:

| remaining at 0.25 h, 3 µM [1] [%] | remaining at 0.25 h, 3 µM [2] [%] | IC50 [3] [nM] | IC50 [4] [nM] | SMILES | also measured |
| --- | --- | --- | --- | --- | --- |
|  |  | 9360 | > 75000 | Nc1cccc(Cl)c1C(=O)NCC1(N2CCN(S(=O)(=O)Cc3ccccc3)CC2)CCCCC1 |  |
| 91 | 33 | 1.27 | > 75000 | Cn1cc(S(=O)(=O)N2CCN(C3(CNC(=O)c4c(Cl)cccc4Cl)CCC(F)(F)CC3)CC2)nn1 |  |
|  |  |  | > 75000 | CC(C)CS(=O)(=O)N1CCN(C2(CNC(=O)c3c(N)cccc3Cl)CCCCC2)CC1 |  |
|  |  | 29 | > 75000 | CCCS(=O)(=O)N1CCN(C2(CNC(=O)c3c(Cl)cccc3OC(F)(F)F)CCC(F)(F)CC2)CC1 |  |
| 94 | 22 | 5.56 | > 75000 | Cn1cnc(S(=O)(=O)N2CCN(C3(CNC(=O)c4c(Cl)cccc4Cl)CCC(F)(F)CC3)CC2)c1 |  |
|  |  | 12.6 |  | CCCS(=O)(=O)N1CCN(C2(CNC(=O)c3ccc(C(F)(F)F)cc3Cl)CCC(F)(F)CC2)CC1 | microsomal CLint at 3 µM [5]: 11 µL/min/mg; microsomal CLint at 3 µM [6]: 16 µL/min/mg |
|  |  | 42.4 | > 75000 | CCCS(=O)(=O)N1CCN(C2(CNC(=O)c3c(Cl)cccc3Cl)CCC(F)(F)CC2)CC1 | microsomal CLint at 3 µM [5]: 4.3 µL/min/mg; microsomal CLint at 3 µM [6]: 3.8 µL/min/mg |
| 95 | 64 | 5.1 |  | Cn1cc(S(=O)(=O)N2CCN(C3(CNC(=O)c4c(F)cccc4F)CCC(F)(F)CC3)CC2)nn1 |  |
|  |  | 38.4 | > 75000 | CCCS(=O)(=O)N1CCN(C2(CNC(=O)c3ccc(F)cc3Cl)CCC(F)(F)CC2)CC1 |  |
|  |  | 146 | > 75000 | Cn1cc(S(=O)(=O)N2CCN(C3(CNC(=O)c4ccc(Cl)cc4Cl)CCCCC3)CC2)cn1 |  |
|  | 0 | 1.54 | > 75000 | Cn1cc(S(=O)(=O)N2CCN(C3(CNC(=O)c4ccc(Cl)cc4Cl)CCCCC3)CC2)nn1 |  |
| 87 | 24 | 0.726 | > 75000 | Cn1cc(S(=O)(=O)N2CCN(C3(CNC(=O)c4c(Cl)cccc4OC(F)(F)F)CCC(F)(F)CC3)CC2)nn1 |  |
| 91 | 9.2 | 1.49 | > 75000 | Cn1cnc(S(=O)(=O)N2CCN(C3(CNC(=O)c4c(Cl)cccc4OC(F)(F)F)CCC(F)(F)CC3)CC2)c1 |  |
